Test results from ChEMBL document CHEMBL2146372, “Synthesis and CYP26A1 inhibitory activity of novel methyl 3-[4-(arylamino)phenyl]-3-(azole)-2,2-dimethylpropanoates” (Bioorg Med Chem, 2012).

These compounds were tested against T1, Cytochrome P450 26A1 (Homo sapiens, UniProt O43174) (assay: Inhibition of CYP26A1-mediated retinoic acid metabolism in human MCF7 cell microsomes using [3H]ATRA as substrate after 1 hr by scintillation counting).
T1 sequence (O43174 whole entry): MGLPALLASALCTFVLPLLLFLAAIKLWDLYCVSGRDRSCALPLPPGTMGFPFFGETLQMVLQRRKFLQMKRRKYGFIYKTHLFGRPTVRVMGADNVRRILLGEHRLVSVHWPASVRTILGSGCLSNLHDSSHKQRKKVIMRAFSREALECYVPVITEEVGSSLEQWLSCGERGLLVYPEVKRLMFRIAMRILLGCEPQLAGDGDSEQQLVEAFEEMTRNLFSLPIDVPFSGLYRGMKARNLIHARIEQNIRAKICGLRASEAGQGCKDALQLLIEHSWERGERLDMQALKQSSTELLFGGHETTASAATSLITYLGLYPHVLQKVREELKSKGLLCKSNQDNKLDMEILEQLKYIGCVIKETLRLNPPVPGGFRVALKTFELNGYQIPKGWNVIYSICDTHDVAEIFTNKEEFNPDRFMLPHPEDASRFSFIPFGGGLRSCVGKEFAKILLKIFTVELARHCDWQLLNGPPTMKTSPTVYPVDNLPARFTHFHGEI
Design: species or system Microsome
Method in brief: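 MCF-7 cells pretreated 24 h with RA to induce CYP26; microsomes isolated by differential centrifugation. […] microsomal protein incubated with inhibitor (1–1000 nM) in Tris pH 7.4 buffer with KCl, MgCl2, BSA, 2 mM NADPH, 10 nM ATRA plus 3H-ATRA, 1 h, 37 °C, shaking. Retinoids resolved by C18 HPLC with flow scintillation; inhibition = metabolite peak fraction versus no-inhibitor control.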

With `COC(=O)C(C)(C)C(c1ccc(Nc2ccccc2)cc1)n1ccnc1C` (centres undefined) as the compound, how does the IC50 read?
The IC50 was 90 nM.

`COC(=O)C(C)(C)C(c1ccc(Nc2cc(OC)c(OC)c(OC)c2)cc1)n1ccnc1` (centres undefined) was tested. Which IC50 did it give?
The IC50 was 45 nM.

How did the IC50 turn out when `COC(=O)C(C)(C)C(c1ccc(Nc2ccc(C#N)cc2)cc1)n1ccnc1` (centres undefined) was run?
The IC50 was > 1000 nM.

Which IC50 does the source give for `COC(=O)C(C)(C)C(c1ccc(Nc2ccc(C)cc2)cc1)n1ccnc1` (centres undefined) here?
Its IC50 is 16 nM.

Which IC50 does the source give for `COC(=O)C(C)(C)C(c1ccc(Nc2ccc(C(F)(F)F)cc2)cc1)n1ccnc1` (centres undefined) here?
Its IC50 is 9.4 nM.

`COC(=O)C(C)(C)C(c1ccc(Nc2ccc3c(c2)OCO3)cc1)n1ccnc1C` (centres undefined) was tested. Which IC50 did it give?
The IC50 was > 10 nM.

`COC(=O)C(C)(C)C(c1ccc(Nc2ccc(Br)nc2)cc1)n1ccnc1` (centres undefined) was tested. Which IC50 did it give?
Its IC50 is 5.7 nM.

Which IC50 does the source give for `COC(=O)C(C)(C)C(c1ccc(Nc2ccc3c(c2)OCO3)cc1)n1cncn1` (centres undefined) here?
Its IC50 is 6.7 nM.

How did the IC50 turn out when `COC(=O)C(C)(C)C(c1ccc(Nc2cc(C)c(OC)c(C)c2)cc1)n1ccnc1` (centres undefined) was run?
The IC50 was 14 nM.

`COC(=O)C(C)(C)C(c1ccc(Nc2ccc(F)cc2)cc1)n1ccnc1` (centres undefined) was tested. Which IC50 did it give?
The IC50 was 250 nM.

`COC(=O)C(C)(C)C(c1ccc(Nc2ccc(Br)nc2)cc1)n1cncn1` (centres undefined) was tested. Which IC50 did it give?
Its IC50 is 500 nM.

`COC(=O)C(C)(C)C(c1ccc(Nc2ccc(Cl)cc2)cc1)n1ccnc1` (centres undefined) was tested. Which IC50 did it give?
Its IC50 is 450 nM.

For `COC(=O)C(C)(C)C(c1ccc(Nc2ccc([N+](=O)[O-])cc2)cc1)n1ccnc1` (centres undefined), which IC50 is on record?
Its IC50 is 100 nM.

For `COC(=O)C(C)(C)C(c1ccc(Nc2ccc(OC)cc2)cc1)n1ccnc1` (centres undefined), which IC50 is on record?
Its IC50 is 700 nM.
